Source: ChEMBL document CHEMBL5674880 (PLoS One, 2018)

Experiments:
Type in all cases: functional, cell-based
SW1463 = assay: Antiproliferative activity against human SW1463 cells after 10 days; conditions: SW1463, 240 h
SJSA-1 = assay: Antiproliferative activity against human SJSA-1 cells after 10 days; conditions: SJSA-1, 240 h
[1] = Antiproliferative activity against human C4-1 cells after 10 days; conditions: C4-1, 240 h
In short: (§1)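 Tested as part of a 240-line cancer cell panel (Eurofins Oncopanel); all lines were mycoplasma-negative and STR-verified. Cells were exposed to a compound concentration series in 2D culture for 10 days. The highest concentration was 10 μM or 25 μM, depending on the inhibitor. Antiproliferative IC50 was derived from the mean of three biological replicates.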

FaDu = assay: Antiproliferative activity against human FaDu cells after 10 days; conditions: 240 h
In short: (§2)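 10-day 2D proliferation screen of a broad cancer cell panel (about 240 lines, Eurofins Oncopanel). All lines were mycoplasma negative and STR verified. Compounds were dosed up to a top concentration of 10 μM or 25 μM, depending on the inhibitor. Anti-proliferative IC50 values are the average of three biological replicates.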

EFM-19 = assay: Antiproliferative activity against human EFM-19 cells after 10 days; conditions: EFM-19, 240 h; in short: as §2
[2] = Antiproliferative activity against human BC1 cells after 10 days; conditions: BC1, 240 h; in short: as §1
Jurkat = assay: Antiproliferative activity against human Jurkat cells after 10 days; conditions: 240 h
In short: (§3)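 Broad cancer cell line panel (Eurofins Oncopanel, about 240 lines; mycoplasma negative, STR verified) grown in 2D culture and exposed to compound in a 10-day proliferation assay. The top concentration was 10 μM for the SMYD2 inhibitor series and 25 μM for the SMYD3 inhibitor. The proliferative IC50 is taken from concentration-response data, each value the mean of three biological replicates.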

CAKI-2 = assay: Antiproliferative activity against human CAKI-2 cells after 10 days; conditions: CAKI-2, 240 h; in short: as §1
DMS-53 = assay: Antiproliferative activity against human DMS-53 cells after 10 days; conditions: DMS-53, 240 h; in short: as §2
Hs 766 = assay: Antiproliferative activity against human Hs766T cells after 10 days; conditions: Hs 766, 240 h; in short: as §2
WiDr = assay: Antiproliferative activity against human WiDr cells after 10 days; conditions: 240 h
HepG2 = assay: Antiproliferative activity against human HepG2 cells after 10 days; conditions: HepG2, 240 h; in short: as §2
HeLa = assay: Antiproliferative activity against human HeLa cells after 10 days; conditions: 240 h; in short: as §2
SW13 = assay: Antiproliferative activity against human SW13 cells after 10 days; conditions: SW13, 240 h
RD = assay: Antiproliferative activity against human RD cells after 10 days; conditions: 240 h; in short: as §3
BeWo = assay: Antiproliferative activity against human BeWo cells after 10 days; conditions: 240 h; in short: as §1
THP-1 = assay: Antiproliferative activity against human THP-1 cells after 10 days; conditions: THP-1, 240 h
JAR = assay: Antiproliferative activity against human JAR cells after 10 days; conditions: 240 h; in short: as §3
[3] = Antiproliferative activity against human CML-T1 cells after 10 days; conditions: CML-T1, 240 h; in short: as §1
MIA PaCa-2 = assay: Antiproliferative activity against human Mia PaCa-2 cells after 10 days; conditions: MIA PaCa-2, 240 h; in short: as §3
CGTH-W-1 = assay: Antiproliferative activity against human CGTH-W-1 cells after 10 days; conditions: CGTH-W-1, 240 h; in short: as §1
HuCCT-1 = assay: Antiproliferative activity against human HuCCT-1 cells after 10 days; conditions: HuCCT-1, 240 h; in short: as §2
SJRH30 = assay: Antiproliferative activity against human SJRH30 cells after 10 days; conditions: SJRH30, 240 h
BT-474 = assay: Antiproliferative activity against human BT-474 cells after 10 days; conditions: BT-474, 240 h; in short: as §1
A549 = assay: Antiproliferative activity against human A549 cells after 10 days; conditions: A549, 240 h; in short: as §1
J-RT3-T3-5 = assay: Antiproliferative activity against human J-RT3-T3-5 cells after 10 days; conditions: J-RT3-T3-5, 240 h; in short: as §3
HT1197 = assay: Antiproliferative activity against human HT1197 cells after 10 days; conditions: HT1197, 240 h
In short: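 Cell lines run in the Eurofins Oncopanel broad cancer panel, all mycoplasma-negative and STR-verified. Cells were exposed to a compound concentration series in a 10-day proliferation assay, and an anti-proliferative IC50 was derived. Values are the mean of three biological replicates.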

DMS-273 = assay: Antiproliferative activity against human DMS-273 cells after 10 days; conditions: DMS-273, 240 h; in short: as §2
T47D = assay: Antiproliferative activity against human T47D cells after 10 days; conditions: 240 h
SCC-4 = assay: Antiproliferative activity against human SCC-4 cells after 10 days; conditions: SCC-4, 240 h
DU-145 = assay: Antiproliferative activity against human DU-145 cells after 10 days; conditions: DU-145, 240 h; in short: as §2
CHP-212 = assay: Antiproliferative activity against human CHP-212 cells after 10 days; conditions: CHP-212, 240 h; in short: as §1
[4] = Antiproliferative activity against human BM-1604 cells after 10 days; conditions: BM-1604, 240 h; in short: as §1
G-401 = assay: Antiproliferative activity against human G-401 cells after 10 days; conditions: G-401, 240 h; in short: as §2
COLO-320-HSR = assay: Antiproliferative activity against human COLO 320HSR cells after 10 days; conditions: 240 h; in short: as §1
A-375 = assay: Antiproliferative activity against human A-375 cells after 10 days; conditions: A-375, 240 h; in short: as §1
639-V = assay: Antiproliferative activity against human 639-V cells after 10 days; conditions: 240 h; in short: as §1
DoTc2-4510 = assay: Antiproliferative activity against human DoTc2-4510 cells after 10 days; conditions: DoTc2-4510, 240 h; in short: as §2
SW837 = assay: Antiproliferative activity against human SW837 cells after 10 days; conditions: SW837, 240 h
MG-63 = assay: Antiproliferative activity against human MG-63 cells after 10 days; conditions: MG-63, 240 h; in short: as §3
SNU1 = assay: Antiproliferative activity against human SNU1 cells after 10 days; conditions: SNU1, 240 h
SNU-423 = assay: Antiproliferative activity against human SNU-423 cells after 10 days; conditions: SNU-423, 240 h
HT-1080 = assay: Antiproliferative activity against human HT-1080 cells after 10 days; conditions: HT-1080, 240 h; in short: as §2
SW948 = assay: Antiproliferative activity against human SW948 cells after 10 days; conditions: SW948, 240 h
BHT-101 = assay: Antiproliferative activity against human BHT-101 cells after 10 days; conditions: BHT-101, 240 h; in short: as §1
[5] = Antiproliferative activity against human A7 cells after 10 days; conditions: A7, 240 h; in short: as §1
SK-UT-1 = assay: Antiproliferative activity against human SK-UT-1 cells after 10 days; conditions: SK-UT-1, 240 h
A-427 = assay: Antiproliferative activity against human A-427 cells after 10 days; conditions: A-427, 240 h; in short: as §1
COLO 205 = assay: Antiproliferative activity against human COLO 205 cells after 10 days; conditions: COLO 205, 240 h; in short: as §1

Structure (SMILES): Cc1cn(CCN2CCN(c3ccccc3-c3cc(C#N)cc(C(=O)NCCCN4CCCC4)c3)CC2)c2ccccc12
- IC50 (SW1463): 3.06 µM
- IC50 (SJSA-1): 1470 nM
- IC50 [1]: 2060 nM
- IC50 (FaDu): 2360 nM
- IC50 (EFM-19): 2680 nM
- IC50 [2]: 3.65 µM
- IC50 (Jurkat): 925 nM
- IC50 (CAKI-2): 1220 nM
- IC50 (DMS-53): 3.17 µM
- IC50 (Hs 766): 2750 nM
- IC50 (WiDr): 838 nM
- IC50 (HepG2): 2350 nM
- IC50 (HeLa): 2960 nM
- IC50 (SW13): 2680 nM
- IC50 (RD): 954 nM
- IC50 (BeWo): 2880 nM
- IC50 (THP-1): 2860 nM
- IC50 (JAR): 2880 nM
- IC50 [3]: 1100 nM
- IC50 (MIA PaCa-2): 2030 nM
- IC50 (CGTH-W-1): 2870 nM
- IC50 (HuCCT-1): 1240 nM
- IC50 (SJRH30): 1230 nM
- IC50 (BT-474): 2940 nM
- IC50 (A549): 3.39 µM
- IC50 (J-RT3-T3-5): 1180 nM
- IC50 (HT1197): 1560 nM
- IC50 (DMS-273): 987 nM
- IC50 (T47D): 2220 nM
- IC50 (SCC-4): 3.59 µM
- IC50 (DU-145): 4.13 µM
- IC50 (CHP-212): 2100 nM
- IC50 [4]: 4.82 µM
- IC50 (G-401): 905 nM
- IC50 (COLO-320-HSR): 2740 nM
- IC50 (A-375): 1910 nM
- IC50 (639-V): 1140 nM
- IC50 (DoTc2-4510): 1070 nM
- IC50 (SW837): 3.69 µM
- IC50 (MG-63): 6.12 µM
- IC50 (SNU1): 1190 nM
- IC50 (SNU-423): 1110 nM
- IC50 (HT-1080): 1980 nM
- IC50 (SW948): 3.91 µM
- IC50 (BHT-101): 1430 nM
- IC50 [5]: 2540 nM
- IC50 (SK-UT-1): 1410 nM
- IC50 (A-427): 1340 nM
- IC50 (COLO 205): 944 nM

Structure (SMILES): O=C(NC1CN(Cc2cnn(Cc3ccccc3)c2)C1)c1cn(C2CC2)nn1
- IC50 (SW1463): > 10 µM
- IC50 (SJSA-1): > 10000 nM
- IC50 [1]: > 10000 nM
- IC50 (FaDu): > 10000 nM
- IC50 (EFM-19): > 10000 nM
- IC50 [2]: > 10 µM
- IC50 (Jurkat): > 10000 nM
- IC50 (CAKI-2): > 10000 nM
- IC50 (DMS-53): > 10 µM
- IC50 (Hs 766): > 10000 nM
- IC50 (WiDr): > 10000 nM
- IC50 (HepG2): > 10000 nM
- IC50 (HeLa): > 10000 nM
- IC50 (SW13): > 10000 nM
- IC50 (RD): > 10000 nM
- IC50 (BeWo): > 10000 nM
- IC50 (THP-1): > 10000 nM
- IC50 (JAR): > 10000 nM
- IC50 [3]: > 10000 nM
- IC50 (MIA PaCa-2): > 10000 nM
- IC50 (CGTH-W-1): > 10000 nM
- IC50 (HuCCT-1): > 10000 nM
- IC50 (SJRH30): > 10000 nM
- IC50 (BT-474): > 10000 nM
- IC50 (A549): > 10 µM
- IC50 (J-RT3-T3-5): 3 nM
- IC50 (HT1197): > 10000 nM
- IC50 (DMS-273): > 10000 nM
- IC50 (T47D): > 10000 nM
- IC50 (SCC-4): > 10 µM
- IC50 (DU-145): > 10 µM
- IC50 (CHP-212): > 10000 nM
- IC50 [4]: > 10 µM
- IC50 (G-401): > 10000 nM
- IC50 (COLO-320-HSR): > 10000 nM
- IC50 (A-375): > 10000 nM
- IC50 (639-V): > 10000 nM
- IC50 (DoTc2-4510): > 10000 nM
- IC50 (SW837): > 10 µM
- IC50 (MG-63): > 10 µM
- IC50 (SNU1): > 10000 nM
- IC50 (SNU-423): > 10000 nM
- IC50 (HT-1080): > 10000 nM
- IC50 (SW948): > 10 µM
- IC50 (BHT-101): > 10000 nM
- IC50 [5]: > 10000 nM
- IC50 (SK-UT-1): > 10000 nM
- IC50 (A-427): > 10000 nM
- IC50 (COLO 205): > 10000 nM
